Columns and labels:
[1] = Inhibition of HIV1 integrase 3' processing activity using 5'-end 32P labeled DNA substrate measured after 2 hrs by PAGE based phosphor imaging method; parameters: species or system Human immunodeficiency virus 1
In short: (§1)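 Gel-based assay, Mg2+ cofactor: 400 nM integrase with 20 nM DNA substrate 5′-32P-labeled on transferred strand in 50 mM MOPS pH 7.2, 7.5 mM MgCl2, 14 mM 2-mercaptoethanol, inhibitor or DMSO; 2 h at 37 °C. Stopped with formamide/SDS loading buffer; products resolved on 16% denaturing polyacrylamide gels, quantified by phosphorimaging.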

[2] = Inhibition of HIV1 integrase strand transfer activity using 5'-end 32P labeled DNA substrate measured after 2 hrs by PAGE based phosphor imaging method; parameters: species or system Human immunodeficiency virus 1; in short: as §1
[3] = system: Human immunodeficiency virus 1; assay: Antiviral activity against VSV-G pseudotyped HIV1 harboring wild-type integrase infected in HOS cells pretreated […] for 3 hrs followed by viral infection measured after 48 hrs by luciferase reporter gene assay; type: functional, cell-based; details: Human immunodeficiency virus 1, HOS
In short: (§2)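 Single-round luciferase HIV-1 vector (pNLNgoMIVR−ΔLUC carrying WT or mutant IN) was pseudotyped with VSV-g by calcium phosphate co-transfection of 293 cells, and supernatant was harvested after 48 h. HOS cells were seeded at 4000/well in DMEM with 5% FBS and 5% newborn calf serum. They were pretreated 3 h at 37 °C with 5–0.0001 μM (11 serial dilutions), then infected for 48 h. Luminescence was normalized to untreated cells, and EC50 came from nonlinear regression.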

[4] = system: Human immunodeficiency virus 1; assay: Antiviral activity against VSV-G pseudotyped HIV1 harboring integrase Y143R mutant infected in HOS cells pretreated […] for 3 hrs followed by viral infection measured after 48 hrs by luciferase reporter gene assay; type: functional, cell-based; details: Human immunodeficiency virus 1, HOS; in short: as §2
[5] = system: Human immunodeficiency virus 1; assay: Antiviral activity against VSV-G pseudotyped HIV1 harboring integrase N155H mutant infected in HOS cells pretreated […] for 3 hrs followed by viral infection measured after 48 hrs by luciferase reporter gene assay; type: functional, cell-based; details: Human immunodeficiency virus 1, HOS; in short: as §2
[6] = system: Human immunodeficiency virus 1; assay: Antiviral activity against VSV-G pseudotyped HIV1 harboring integrase G140S/Q148H double mutant infected in HOS cells pretreated […] for 3 hrs followed by viral infection measured after 48 hrs by luciferase reporter gene assay; type: functional, cell-based; details: Human immunodeficiency virus 1, HOS; in short: as §2
HOS = assay: Cytotoxicity against HOS cells assessed as reduction in cell viability after 48 hrs by ATPLite luminescence assay; type: cell-based; details: human, hos, 48 h
In short: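 HOS cells seeded at 4000 per well the day before, exposed to compounds over 250 to 0.05 μM at 37 °C for 48 h. ATP measured by luminescence after lysis and 20 min signal development at room temperature.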

[7] = system: Human immunodeficiency virus 1; assay: Selectivity ratio of EC50 for VSV-G pseudotyped HIV1 harboring integrase Y143R mutant infected in HOS cells to EC50 for VSV-G pseudotyped HIV1 harboring wild-type integrase infected in HOS cells; type: functional
In short: (§3)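 Fold change is the EC50 against the mutant-IN vector divided by the EC50 against the WT-IN vector. Both come from the single-round luciferase infectivity assay in HOS cells, with a 3 h compound pretreatment followed by 48 h infection.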

[8] = system: Human immunodeficiency virus 1; assay: Selectivity ratio of EC50 for VSV-G pseudotyped HIV1 harboring integrase N155H mutant infected in HOS cells to EC50 for VSV-G pseudotyped HIV1 harboring wild-type integrase infected in HOS cells; type: functional; in short: as §3
[9] = system: Human immunodeficiency virus 1; assay: Selectivity ratio of EC50 for VSV-G pseudotyped HIV1 harboring integrase G140S/Q148H mutant infected in HOS cells to EC50 for VSV-G pseudotyped HIV1 harboring wild-type integrase infected in HOS cells; type: functional; in short: as §3

Structure (SMILES): O=C(NCc1ccc(F)cc1F)c1c(O)c2ccc(N3CCCCC3)nc2n(O)c1=O
- IC50 [1]: > 333000 nM
- IC50 [2]: 70000 nM

Structure (SMILES): COC(=O)CNc1c(C(=O)NCc2ccc(F)cc2F)c(=O)n(O)c2ncc(CCCCCO)cc12
- IC50 [1]: 2100 nM
- IC50 [2]: 4 nM
- EC50 [3]: 3.3 nM
- EC50 [4]: 3.5 nM
- EC50 [5]: 11 nM
- EC50 [6]: 42 nM
- CC50 (HOS): > 250000 nM
- Ratio EC50 [7]: 1
- Ratio EC50 [8]: 3
- Ratio EC50 [9]: 13

Structure (SMILES): Nc1c(C(=O)NCc2ccc(F)cc2F)c(=O)n(O)c2ncc(CCC(=O)NCCO)cc12
- IC50 [2]: 2 nM
- EC50 [3]: 263 nM
- CC50 (HOS): > 250000 nM

Structure (SMILES): Nc1c(C(=O)NCc2ccc(F)cc2F)c(=O)n(O)c2ncc(/C=C/C(=O)NCCO)cc12
- IC50 [2]: 7 nM
- EC50 [3]: 196 nM
- CC50 (HOS): > 250000 nM

Structure (SMILES): CN(C)C(=O)/C=C/c1cnc2c(c1)c(N)c(C(=O)NCc1ccc(F)cc1F)c(=O)n2O
- IC50 [2]: 5 nM
- EC50 [3]: 1.6 nM
- EC50 [4]: 7.2 nM
- EC50 [5]: 15 nM
- EC50 [6]: 58 nM
- CC50 (HOS): > 250000 nM
- Ratio EC50 [7]: 5
- Ratio EC50 [8]: 9
- Ratio EC50 [9]: 36

Structure (SMILES): Nc1c(C(=O)NCc2ccc(F)cc2F)c(=O)n(O)c2ncc(CCCCc3ccccc3)cc12
- IC50 [1]: 42000 nM
- EC50 [3]: 11 nM
- EC50 [4]: 4.7 nM
- EC50 [5]: 39 nM
- EC50 [6]: 128 nM
- CC50 (HOS): 13000 nM
- Ratio EC50 [7]: 0.4
- Ratio EC50 [8]: 4
- Ratio EC50 [9]: 12

Structure (SMILES): Nc1c(C(=O)NCc2ccc(F)cc2F)c(=O)n(O)c2ncc(CCCOCCO)cc12
- IC50 [1]: 1500 nM
- IC50 [2]: 2 nM
- EC50 [3]: 1.6 nM
- EC50 [4]: 1.2 nM
- EC50 [5]: 4.2 nM
- EC50 [6]: 35 nM
- CC50 (HOS): > 250000 nM
- Ratio EC50 [7]: 0.8
- Ratio EC50 [8]: 3
- Ratio EC50 [9]: 22

Structure (SMILES): COc1ccc2c(N)c(C(=O)NCc3ccc(F)cc3F)c(=O)n(O)c2n1
- IC50 [1]: 18000 nM
- IC50 [2]: 11 nM
- EC50 [3]: 30 nM
- EC50 [4]: 62 nM
- EC50 [5]: 400 nM
- EC50 [6]: 3600 nM
- CC50 (HOS): 2200 nM
- Ratio EC50 [7]: 2
- Ratio EC50 [8]: 13
- Ratio EC50 [9]: 120

Structure (SMILES): O=C(NCc1ccc(F)cc1F)c1c(O)c2ccc(N3CCOCC3)nc2n(O)c1=O
- IC50 [1]: > 333000 nM
- IC50 [2]: 1900 nM

Structure (SMILES): O=C(NCc1ccc(F)cc1F)c1c(O)c2cc(CCCCCO)cnc2n(O)c1=O
- IC50 [1]: 14300 nM
- IC50 [2]: 12 nM
- EC50 [3]: 24 nM
- EC50 [4]: 8.3 nM
- EC50 [5]: 32 nM
- EC50 [6]: 29 nM
- CC50 (HOS): > 250000 nM
- Ratio EC50 [7]: 0.3
- Ratio EC50 [8]: 1
- Ratio EC50 [9]: 1

Structure (SMILES): COC(=O)CNc1c(C(=O)NCc2ccc(F)cc2F)c(=O)n(O)c2nc(N3CCCCC3)ccc12
- IC50 [1]: > 333000 nM
- IC50 [2]: 96000 nM

Structure (SMILES): Nc1c(C(=O)NCc2ccc(F)cc2F)c(=O)n(O)c2nc(N3CCCCC3)ccc12
- IC50 [1]: > 333000 nM
- IC50 [2]: 54000 nM

Structure (SMILES): COc1ccc2c(O)c(C(=O)NCc3ccc(F)cc3F)c(=O)n(O)c2n1
- IC50 [1]: 32000 nM
- IC50 [2]: 33 nM
- EC50 [3]: 215 nM
- CC50 (HOS): 12000 nM

Structure (SMILES): CN(C)C(=O)CCc1cnc2c(c1)c(N)c(C(=O)NCc1ccc(F)cc1F)c(=O)n2O
- IC50 [2]: 8 nM
- EC50 [3]: 1.3 nM
- EC50 [4]: 6 nM
- EC50 [5]: 6.8 nM
- EC50 [6]: 16 nM
- CC50 (HOS): > 250000 nM
- Ratio EC50 [7]: 5
- Ratio EC50 [8]: 5
- Ratio EC50 [9]: 12

Structure (SMILES): Nc1c(C(=O)NCc2ccc(F)cc2F)c(=O)n(O)c2ncc(CCCC3CCCCC3)cc12
- IC50 [1]: 289000 nM
- EC50 [3]: 53 nM
- EC50 [4]: 112 nM
- EC50 [5]: 146 nM
- CC50 (HOS): 27400 nM
- Ratio EC50 [7]: 2
- Ratio EC50 [8]: 3

Structure (SMILES): CC(C)NC(=O)/C=C/c1cnc2c(c1)c(N)c(C(=O)NCc1ccc(F)cc1F)c(=O)n2O
- IC50 [2]: 6 nM
- EC50 [3]: 2.1 nM
- EC50 [4]: 11 nM
- EC50 [5]: 12 nM
- EC50 [6]: 286 nM
- CC50 (HOS): > 250000 nM
- Ratio EC50 [7]: 5
- Ratio EC50 [8]: 6
- Ratio EC50 [9]: 136

Structure (SMILES): CN(C)CCCc1cnc2c(c1)c(N)c(C(=O)NCc1ccc(F)cc1F)c(=O)n2O
- IC50 [1]: 3000 nM
- IC50 [2]: 14 nM
- EC50 [3]: 6.1 nM
- EC50 [4]: 7 nM
- EC50 [5]: 29 nM
- EC50 [6]: 32 nM
- CC50 (HOS): 5000 nM
- Ratio EC50 [7]: 1
- Ratio EC50 [8]: 5
- Ratio EC50 [9]: 5

Structure (SMILES): COC(=O)CNc1c(C(=O)NCc2ccc(F)cc2F)c(=O)n(O)c2nc(N3CCOCC3)ccc12
- IC50 [1]: > 333000 nM
- IC50 [2]: 6200 nM

Structure (SMILES): Nc1c(C(=O)NCc2ccc(F)cc2F)c(=O)n(O)c2ncc(CCc3ccccc3)cc12
- IC50 [1]: 48000 nM
- IC50 [2]: 14 nM
- EC50 [3]: 5.6 nM
- EC50 [4]: 5.5 nM
- EC50 [5]: 21 nM
- EC50 [6]: 140 nM
- CC50 (HOS): 18000 nM
- Ratio EC50 [7]: 1
- Ratio EC50 [8]: 4
- Ratio EC50 [9]: 25

Structure (SMILES): Nc1c(C(=O)NCc2ccc(F)cc2F)c(=O)n(O)c2nc(N3CCOCC3)ccc12
- IC50 [1]: > 333000 nM
- IC50 [2]: 54000 nM

Structure (SMILES): Nc1c(C(=O)NCc2ccc(F)cc2F)c(=O)n(O)c2ncc(CCC(=O)O)cc12
- IC50 [2]: 4 nM
- EC50 [3]: 1.9 nM
- EC50 [4]: 4.9 nM
- EC50 [5]: 10 nM
- EC50 [6]: 195 nM
- CC50 (HOS): > 250000 nM
- Ratio EC50 [7]: 3
- Ratio EC50 [8]: 5
- Ratio EC50 [9]: 103

Structure (SMILES): CC(C)NC(=O)CCc1cnc2c(c1)c(N)c(C(=O)NCc1ccc(F)cc1F)c(=O)n2O
- IC50 [2]: 2 nM
- EC50 [3]: 5 nM
- EC50 [4]: 8.7 nM
- EC50 [5]: 11 nM
- EC50 [6]: 13 nM
- CC50 (HOS): > 250000 nM
- Ratio EC50 [7]: 2
- Ratio EC50 [8]: 2
- Ratio EC50 [9]: 3

Structure (SMILES): COC(=O)CNc1c(C(=O)NCc2ccc(F)cc2F)c(=O)n(O)c2nc(OC)ccc12
- IC50 [1]: 20000 nM
- IC50 [2]: 42 nM
- EC50 [3]: 32 nM
- EC50 [4]: 52 nM
- EC50 [5]: 1260 nM
- CC50 (HOS): 12000 nM
- Ratio EC50 [7]: 2
- Ratio EC50 [8]: 39

Reference: ChEMBL document CHEMBL4038328, “Structure-Guided Optimization of HIV Integrase Strand Transfer Inhibitors” (J Med Chem, 2017)
